Assay results: PMC3466776 (Biochemistry, 2012)

Key:
[1] = read-out: Kd for Ca^2+; cited from earlier work
CaM12 = CaM12 (Rattus norvegicus, UniProt P0DP29, D21A/D57A); assay: Stopped-flow Ca^2+ dissociation kinetics of CaM12; format: binding; conditions: for amplitude 1 (relative quin-2 fluorescence change), CaM12: as koff1, CaM12, 22 °C; for amplitude 1 (relative quin-2 fluorescence change), CaM12 / amplitude 2 (relative quin-2 fluorescence change), CaM12: mean ± SD of 3-8 experiments; for amplitude 2 (relative quin-2 fluorescence change), CaM12: as koff2, CaM12, 22 °C
Method in brief: (§1)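 Rat His-CaM (2 μM) with 20 μM CaCl2, alone or with 2 μM synthetic AC1 or AC8 CaMBD peptide, is mixed 1:1 with 150 μM quin-2. These are pre-mix concentrations. Buffer is 20 mM MOPS pH 7.4, 100 mM KCl, 1 mM MgCl2, at 22 °C. Quin-2 fluorescence is read with excitation at 334 nm and a 405 nm cutoff filter. Five to eight runs are averaged and fit single- or double-exponentially. A relative amplitude of 0.03 equals one Ca2+. Values are mean ± SD of ≥3 averages.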

CaM34 = CaM34 (Rattus norvegicus, UniProt P0DP29, D130A/D94A); assay: Stopped-flow Ca^2+ dissociation kinetics of CaM34; format: binding; conditions: mean ± SD of 3-8 experiments; for amplitude 2 (relative quin-2 fluorescence change), CaM34: as koff2, CaM34, 22 °C
Method in brief: as §1

CaMWT = CaMWT (Rattus norvegicus, UniProt P0DP29); assay: Stopped-flow Ca^2+ dissociation kinetics of CaMWT; format: binding; conditions: for number of Ca^2+ ions released, phase 1, CaMWT / number of Ca^2+ ions released, phase 2, CaMWT: 0.03 relative amplitude = one Ca^2+ ion; for amplitude 1 (relative quin-2 fluorescence change), CaMWT: as koff1, CaMWT; for amplitude 1 (relative quin-2 fluorescence change), CaMWT / amplitude 2 (relative quin-2 fluorescence change), CaMWT: mean ± SD of 3-8 experiments; for amplitude 2 (relative quin-2 fluorescence change), CaMWT: as koff2, CaMWT
Method in brief: as §1

[2] = CaM12 with peptide, single-exponential fit, 22 °C, n = 3

| amplitude 1 (relative quin-2 fluorescence change), CaM12 (CaM12) | amplitude 2 (relative quin-2 fluorescence change), CaM12 (CaM12) | amplitude 2 (relative quin-2 fluorescence change), CaM34 (CaM34) | number of Ca^2+ ions released, phase 1, CaMWT (CaMWT; 22 °C) | number of Ca^2+ ions released, phase 2, CaMWT (CaMWT; 22 °C) | total Ca^2+ released in measurable phases, CaMWT (CaMWT; CaMWT with peptide, 22 °C) | amplitude 1 (relative quin-2 fluorescence change), CaMWT (CaMWT; 22 °C) | amplitude 2 (relative quin-2 fluorescence change), CaMWT (CaMWT; 22 °C) | amplitude, single-exponential fit, CaM12 (CaM12; [2]) | rate constant, single-exponential fit, CaM12 (CaM12; [2]) [s^–1] | amplitude 1 (relative quin-2 fluorescence change), CaM34 (CaM34; as koff1, CaM34, 22 °C) | total relative amplitude, CaMWT (CaMWT; CaMWT with peptide, 22 °C) | reduction of Ca^2+ dissociation speed, C-lobe (CaMWT; if slower release from both lobes, C-lobe) [fold] | reduction of Ca^2+ dissociation speed, N-lobe (CaMWT; if slower release from both lobes, N-lobe) [fold] | Molecule | Kd [1] [nM] |
| --- | --- | --- | --- | --- | --- | --- | --- | --- | --- | --- | --- | --- | --- | --- | --- |
| – | – | – | – | – | – | – | – | – | – | – | – | – | – | COc1cc(N(CC(=O)O)CC(=O)O)c2nc(COc3cc(C)ccc3N(CC(=O)O)CC(=O)O)ccc2c1 [quin-2] | ~60 |
| 0.017 ± 0.002 | 0.022 ± 0.06 | 0.027 ± 0.004 | 1 | 1 | 2 mol | 0.029 ± 0.008 | 0.027 ± 0.007 | – | – | – | – | – | – | GSRPQRLLWQTAVRHITEQRFIHGH [AC8-Nt] | – |
| 0.022 ± 0.010 | 0.012 ± 0.003 | 0.032 ± 0.007 | 2 | 1 | 3 mol | 0.053 ± 0.001 | 0.024 ± 0.006 | – | – | – | – | – | – | IKPAKRMKFKTVCYLLVQLMHCRKMFKA [AC1-C1b] | – |
| 0.043 ± 0.007 | 0.021 ± 0.001 | – | 2 | 2 | four | 0.054 ± 0.006 | 0.053 ± 0.010 | 0.054 ± 0.004 | 7.0 ± 1.3 | 0.049 ± 0.006 | ~0.12 | 5 | > 60 | YSLAAVVLGLVQSLNRQRQKQLLNE [AC8-C2b] | – |
